How the values were obtained:
Type in all cases: cell-based
[1] = Cytotoxicity against human Raji cells assessed as cell viability at 1000 molar ratio; settings: read-out: Activity
[2] = system: Raji; assay: Inhibition of 12-O-tetradecanoylphorbol-13-acetate induced EBV-early antigen activation in human Raji cells assessed as EA induction at 100 molar ratio by immunofluorescence assay relative to TPA; design: scale not given: the % may be the effect or the level left; settings: human gammaherpesvirus 4
In short: (§1)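 Cells at 1 × 10⁶/mL were incubated 48 h at 37 °C with n-butyric acid (4 mM) and TPA (32 pmol, 20 ng/mL) in DMSO, plus compound in DMSO dosed as mol ratio to TPA. EA-positive cells in smears were detected by indirect immunofluorescence with high-titer EBV-EA-positive nasopharyngeal carcinoma patient sera. At least 500 cells were counted, experiments were run twice, and values are expressed relative to TPA alone (100%).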

[3] = system: Raji; assay: Inhibition of 12-O-tetradecanoylphorbol-13-acetate induced EBV-early antigen activation in human Raji cells assessed as EA induction at 10 molar ratio by immunofluorescence assay relative to TPA; design: scale not given: the % may be the effect or the level left; settings: human gammaherpesvirus 4; in short: as §1
[4] = system: Raji; assay: Inhibition of 12-O-tetradecanoylphorbol-13-acetate induced EBV-early antigen activation in human Raji cells assessed as EA induction at 500 molar ratio by immunofluorescence assay relative to TPA; design: scale not given: the % may be the effect or the level left; settings: human gammaherpesvirus 4; in short: as §1
[5] = system: Raji; assay: Inhibition of 12-O-tetradecanoylphorbol-13-acetate induced EBV-early antigen activation in human Raji cells assessed as EA induction at 1000 molar ratio by immunofluorescence assay relative to TPA; design: scale not given: the % may be the effect or the level left; settings: human gammaherpesvirus 4; in short: as §1

| SMILES | viability at 1000 molar ratio [1] [%] | Activity [2] [%] | Activity [3] [%] | Activity [4] [%] | Activity [5] [%] |
| --- | --- | --- | --- | --- | --- |
| C=C(CC[C@@H](C)[C@H]1CC[C@@]2(C)C3=C(C(=O)C[C@]12C)[C@@]1(C)CC[C@H](O)[C@@H](C)[C@@H]1CC3=O)C(C)C | 70 | 70.4 | 91.9 | 22.5 | 0 |
| C=C(CC[C@@H](C)[C@H]1CC[C@@]2(C)C3=CC[C@H]4[C@H](C)[C@@H](O)CC[C@]4(C)C3=CC[C@]12C)C(C)C | 70 | 74.9 | 92.4 | 27.3 | 0 |
| CC1(C)CC[C@]2(C(=O)O)CC[C@]3(C)C(=CC[C@@H]4[C@@]5(C)CC[C@H](O)C(C)(C)[C@@H]5CC[C@]43C)[C@@H]2C1 [OLEANOLIC_ACID] | 70 | 72.5 | 93.7 | 22.4 | 12.7 |
| C=C(CC[C@@H](C)[C@H]1CC[C@@]2(C)C3=C(C(=O)C[C@]12C)[C@@]1(C)CC[C@H](O)[C@@H](C)[C@@H]1CC3)C(C)C | 70 | 72.4 | 92.8 | 23.6 | 0 |
| C=C(CC[C@@H](C)[C@H]1CC[C@@]2(C)C3=C(CC[C@]12C)[C@@]1(C)CC[C@H](O)[C@@H](C)[C@@H]1CC3)C(C)C [OBTUSIFOLIOL] | 70 | 77.4 | 95.8 | 30.2 | 0 |
